This is an account of results in ChEMBL document CHEMBL1806484, “Design, synthesis and biological evaluation of tyrosine-based hydroxamic acid analogs as novel histone deacetylases (HDACs) inhibitors” (Bioorg Med Chem, 2011).

One experiment addresses T1, Histone deacetylase 8 (Homo sapiens, UniProt Q9BY41).
T1 sequence (Q9BY41 whole entry): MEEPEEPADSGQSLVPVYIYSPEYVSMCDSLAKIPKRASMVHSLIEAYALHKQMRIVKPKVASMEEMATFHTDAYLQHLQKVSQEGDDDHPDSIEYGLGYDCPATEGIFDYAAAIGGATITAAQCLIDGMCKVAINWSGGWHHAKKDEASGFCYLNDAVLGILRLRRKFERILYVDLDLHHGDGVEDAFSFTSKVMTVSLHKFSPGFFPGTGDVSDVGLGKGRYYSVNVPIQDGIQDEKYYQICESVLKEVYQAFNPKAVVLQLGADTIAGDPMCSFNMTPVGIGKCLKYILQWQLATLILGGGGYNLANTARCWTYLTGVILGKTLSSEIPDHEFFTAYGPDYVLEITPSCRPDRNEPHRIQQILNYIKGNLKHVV
As to the kind of experiment: Inhibition of HDAC8 using fluorogenic Boc-Lys (acetyl)-AMC as substrate after 30 mins by fluorescence assay. In short, it runs like this:
(§1)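 Enzyme (HeLa nuclear extract or HDAC8, the latter expressed and purified in-house) preincubated 5 min with graded compound concentrations. Substrate added and run for 30 min at 37 °C, then stopped with a trypsin/TSA developer for 20 min at 37 °C. Fluorescence read at ex 390/em 460 nm. Inhibition was taken relative to control wells, IC50 by regression. Mean ± SD of ≥3 determinations.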

Another experiment has as its system HCT-116. As to the kind of experiment: Antiproliferative activity against human HCT116 cells after 48 hrs by MTT assay. Format: functional, cell-based. Conditions: HCT-116, 48 h. (Tetrazolium assays rely on reduction of a dye to a coloured formazan, in cell work by metabolically active cells.)
For a further experiment, the target named is Histone deacetylase. As to the kind of experiment: Inhibition of HDAC in human HeLa cell nuclear extract using fluorogenic Boc-Lys (acetyl)-AMC as substrate after 30 mins fluorescence assay. Format: protein assay. A digest of the protocol: as §1
Another experiment deals with MDA-MB-231. The experiment is described as follows: Antiproliferative activity against human MDA-MB-231 cells after 48 hrs by MTT assay. Format: functional, cell-based. Conditions: MDA-MB-231, 48 h.
A further experiment relates to A549. The experiment is described as follows: Antiproliferative activity against human A549 cells after 48 hrs by MTT assay. Conditions: A549, 48 h. Format: functional, cell-based.

In turn, `O=C(COc1ccc(C[C@H](NC(=O)OCc2ccccc2)C(=O)Nc2ccccc2)cc1)NO` had an IC50 on Histone deacetylase 8 of 0.197 µM.

`O=C(COc1ccc(C[C@H](NC(=O)CCc2ccccc2)C(=O)Nc2ccccc2)cc1)NO` yielded an IC50 against Histone deacetylase 8 of 0.151 µM.

For `COc1ccc(NC(=O)[C@H](Cc2ccc(OCC(=O)NO)cc2)NC(=O)Cc2ccccc2)cc1`, the IC50 is 0.063 µM against Histone deacetylase 8; more than 100 µM in the experiment with HCT-116; 1.23 µM at Histone deacetylase; 22.3 µM in the experiment with MDA-MB-231; more than 100 µM in the experiment on A549.

Regarding `COc1ccc(NC(=O)[C@H](Cc2ccc(OCC(=O)NO)cc2)NCc2ccccc2)cc1`, on Histone deacetylase 8, the IC50 was 1.18 µM.

On Histone deacetylase 8, `N[C@@H](Cc1ccc(OCC(=O)NO)cc1)C(=O)Nc1ccccc1` gave an IC50 of 0.467 µM.

`COc1ccc(NC(=O)[C@H](Cc2ccc(OCC(=O)NO)cc2)NC(=O)OCc2ccccc2)cc1`: the IC50 against Histone deacetylase 8 was found to be 0.12 µM.

Molecule `COc1ccc(NC(=O)[C@H](Cc2ccc(OCC(=O)NO)cc2)NCCCc2ccccc2)cc1` gave an IC50 at Histone deacetylase 8 of 0.922 µM.

As to `COc1ccc(NC(=O)[C@H](Cc2ccc(OCC(=O)NO)cc2)NC(=O)CCc2ccccc2)cc1`, the IC50 turned out to be 0.09 µM at Histone deacetylase 8; 6.24 µM in the experiment on HCT-116; 0.889 µM against Histone deacetylase; 6.59 µM with MDA-MB-231; 54.6 µM in the experiment with A549.

`O=C(COc1ccc(C[C@H](NC(=O)OCc2ccccc2)C(=O)Nc2cccc(Cl)c2)cc1)NO` displayed an IC50 against Histone deacetylase 8 of 0.213 µM.

`CC(C)(C)OC(=O)N[C@@H](Cc1ccc(OCC(=O)NO)cc1)C(=O)Nc1ccccc1`: inhibition at Histone deacetylase 8 was half-maximal at 0.227 µM (IC50).

Take `COc1ccc(NC(=O)[C@H](Cc2ccc(OCC(=O)NO)cc2)NC(=O)CCCc2ccccc2)cc1`: the 50% inhibitory concentration (IC50) came to 0.086 µM on Histone deacetylase 8; 57.3 µM with HCT-116; 1.32 µM at Histone deacetylase; 14.3 µM in the experiment on MDA-MB-231; 97.2 µM with A549.

For `COc1ccc(NC(=O)[C@H](Cc2ccc(OCC(=O)NO)cc2)NC(=O)c2ccccc2)cc1`, the IC50 amounted to 0.087 µM on Histone deacetylase 8; 1.53 µM in the experiment on HCT-116; 0.358 µM against Histone deacetylase; 2.98 µM with MDA-MB-231; 24 µM with A549.

Regarding `COc1ccc(NC(=O)[C@H](Cc2ccc(OCC(=O)NO)cc2)NCCc2ccccc2)cc1`, the IC50 against Histone deacetylase 8 amounted to 0.66 µM.

One may read the IC50 as the point on the concentration scale where inhibition reaches its midpoint. Read a low IC50 as greater potency.
